Legend:
[1] = system: L1210; assay: Antitumor activity in the mice with intraperitoneal implanted L1210 lymphoid leukemia at the dose 34.8 and 56.1 mg/kg/day x 5 was determined and number of animals survived on 30 th day were reported; 0/8; format: functional, Mus musculus
Method in brief: (§1)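 Female C3D2F1/J mice (C3H/HeJ × DBA/2J), groups of six to eight, average weight 25 g. Each mouse got 1 × 10^6 L1210 ascites cells ip, taken from DBA/2Ha donor mice bearing 3-5 day tumors. Compound was dissolved in 0.154 N NaOH and neutralized with 0.154 N HCl (final 0.9% NaCl). Dosed ip daily ×5, starting 24 h after implant. Recorded body weight change on day 8, survival range, median survival and 30-day survivors. ILS = (T/C − 1) × 100.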

[2] = system: L1210; assay: Antitumor activity in the mice with intraperitoneal implanted L1210 lymphoid leukemia at the dose of 9.2 and 14.9 mg/kg/day x 5 was determined as mean survival of treated group compared to untreated; 9.5/9; format: functional, Mus musculus
[3] = system: L1210; assay: Antitumor activity in the mice with intraperitoneal implanted L1210 lymphoid leukemia at the dose 9.2 and 14.9 mg/kg/day x 5 was determined as Survival time in days; Range is 8-10 days; format: functional, Mus musculus
Method in brief: (§2)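 C3D2F1/J female mice (C3H/HeJ female × DBA/2J male), groups of six to eight, average weight 25 g. Inoculated ip with 1 × 10^6 L1210 ascites cells taken from DBA/2Ha donor mice bearing 3-5 day old tumors. Compounds were dissolved in 0.154 N NaOH, neutralized with 0.154 N HCl (final 0.9% NaCl), and given ip daily for 5 days from 24 h post-implant. Median survival T/C; ILS = (T/C − 1) × 100; 30-day survivors counted.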

[4] = system: L1210; assay: Antitumor activity in the mice with intraperitoneal implanted L1210 lymphoid leukemia at the dose 34.8 and 56.1 mg/kg/day x 5 was determined as Survival time in days; Range is 8-9 days; format: functional, Mus musculus; method in brief: as §1
[5] = system: L1210; assay: Antitumor activity in mice with intraperitoneal implanted L1210 lymphoid leukemia at the dose 9.2 and 14.9 mg/kg/day x 5 was determined as weight change (g/mouse) on 8th day; format: functional
Method in brief: (§3)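 C3D2F1/J female mice (C3H/HeJ × DBA/2J), groups of six to eight, average 25 g, inoculated ip with 1 × 10^6 L1210 ascites cells taken from DBA/2Ha donor mice carrying 3-5 day tumors. Compound dissolved in 0.154 N NaOH, then neutralized with 0.154 N HCl to give 0.9% NaCl. Given ip daily for 5 consecutive days starting 24 h after implantation. Body weight change per mouse recorded on day 8.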

[6] = system: L1210; assay: Antitumor activity in the mice with intraperitoneal implanted L1210 lymphoid leukemia at the dose of 34.8 and 56.1 mg/kg/day x 5 was determined as mean survival of treated group compared to untreated; 9.5/9; format: functional, Mus musculus; method in brief: as §2
[7] = system: L1210; assay: Antitumor activity in the mice with intraperitoneal implanted L1210 lymphoid leukemia at the dose 34.8 and 56.1 mg/kg/day x 5 was determined as percentage increase in the life span as compared with control tumor bearers; format: functional, Mus musculus; method in brief: as §1
[8] = system: L1210; assay: Antitumor activity in the mice with intraperitoneal implanted L1210 lymphoid leukemia at the dose 9.2 and 14.9 mg/kg/day x 5 was determined and number of animals survived on 30 th day were reported; 0/6; format: functional, Mus musculus; method in brief: as §2
[9] = system: L1210; assay: Antitumor activity in the mice with intraperitoneal implanted L1210 lymphoid leukemia at the dose 9.2 and 14.9 mg/kg/day x 5 was determined as percentage increase in the life span as compared with control tumor bearers; format: functional, Mus musculus; method in brief: as §2
[10] = system: L1210; assay: Antitumor activity in mice with intraperitoneal implanted L1210 lymphoid leukemia at the dose 34.8 and 56.1 mg/kg/day x 5 was determined as weight change (g/mouse) on 8th day; format: functional; method in brief: as §3

C[C@@H]1C[C@H]2[C@@H]3CCC4=CC(=O)C=C[C@]4(C)[C@@]3(F)[C@@H](O)C[C@]2(C)[C@@]1(O)C(=O)CO.Nc1ccn([C@@H]2O[C@H](CO)[C@@H](O)[C@@H]2O)c(=O)n1
Survivors [1]: 0
T/C [2]: 9.5
Survival time [3]: 8 days
Survival time [4]: 8 days
Weight change [5]: -4.23 g mouse-1
T/C [6]: 8.5
ILS [7]: -6%
Survivors [8]: 0
ILS [9]: -14%
Weight change [10]: -2.72 g mouse-1

Reference: ChEMBL document CHEMBL1121364, “Nucleoside conjugates as potential antitumor agents. 3. Synthesis and antitumor activity of 1-(beta-D-arabinofuranosyl)cytosine conjugates of corticosteroids” (1980)
